Experimental data: ChEMBL document CHEMBL1149648, “Norcantharimides, synthesis and anticancer activity: Synthesis of new norcantharidin analogues and their anticancer evaluation” (2007)

Columns and labels:
Type in all cases: functional
[1] = Cytotoxicity against human SJG2 cells at 100 uM after 72 hrs by MTT assay; details: SJ-G2, 72 h
Outline: (§1)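 Log-phase cells in DMEM with 10% FBS (37 °C, 5% CO2) were plated in duplicate at 2500–4000 cells/well. Agent was added 24 h later at a fixed final concentration of 100 µM and left for 72 h continuous exposure. Read-out was MTT absorbance at 540 nm, expressed as percent growth inhibition, where 100% means total growth inhibition.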

HT-29 = assay: Cytotoxicity against human HT29 cells at 100 uM after 72 hrs by MTT assay; details: HT-29, 72 h; outline: as §1
NCI-H460 = assay: Cytotoxicity against human H460 cells at 100 uM after 72 hrs by MTT assay; details: NCI-H460, 72 h; outline: as §1
SW480 = assay: Cytotoxicity against human SW480 cells at 100 uM after 72 hrs by MTT assay; details: SW480, 72 h; outline: as §1
DU-145 = assay: Cytotoxicity against human DU145 cells at 100 uM after 72 hrs by MTT assay; details: DU-145, 72 h; outline: as §1
MCF7 = assay: Cytotoxicity against human MCF7 cells at 100 uM after 72 hrs by MTT assay; details: MCF7, 72 h; outline: as §1
A2780 = assay: Cytotoxicity against human A2780 cells at 100 uM after 72 hrs by MTT assay; details: A2780, 72 h; outline: as §1
A-431 = assay: Cytotoxicity against human A431 cells at 100 uM after 72 hrs by MTT assay; details: A-431, 72 h; outline: as §1
[2] = Cytotoxicity against human BE2C cells at 100 uM after 72 hrs by MTT assay; details: BE(2)-C; outline: as §1

| Compound | inhibition at 100 µM [1] | inhibition at 100 µM (HT-29) | inhibition at 100 µM (NCI-H460) | inhibition at 100 µM (SW480) | inhibition at 100 µM (DU-145) | inhibition at 100 µM (MCF7) | inhibition at 100 µM (A2780) | inhibition at 100 µM (A-431) | inhibition at 100 µM [2] | GI50 [1] | GI50 (HT-29) | GI50 (NCI-H460) | GI50 (SW480) | GI50 (DU-145) | GI50 (MCF7) | GI50 (A2780) | GI50 (A-431) | GI50 [2] |
| --- | --- | --- | --- | --- | --- | --- | --- | --- | --- | --- | --- | --- | --- | --- | --- | --- | --- | --- |
| COc1ccc(CN2C(=O)[C@@H]3[C@H](C2=O)[C@@H]2CC[C@H]3O2)cc1 | 11% | 45% | 23% | 24% | < 10% | 64% | 20% | 14% | 29% | – | – | – | – | – | – | – | – | – |
| CCCN1C(=O)[C@@H]2[C@H](C1=O)[C@@H]1CC[C@H]2O1 | < 10% | 16% | < 10% | 45% | < 10% | < 10% | < 10% | < 10% | < 10% | – | – | – | – | – | – | – | – | – |
| CCCCCCCCCCCCCCN1C(=O)[C@@H]2[C@H](C1=O)[C@@H]1CC[C@H]2O1 | – | – | – | – | – | – | – | – | – | 49 µM | 19 µM | 66 µM | 52 µM | 73 µM | 43 µM | 35 µM | 47 µM | 50 µM |
| O=C1[C@@H]2[C@H](C(=O)N1c1ccccc1)[C@@H]1CC[C@H]2O1 | 42% | 63% | 50% | 78% | 24% | > 100% | 90% | 25% | 54% | – | – | – | – | – | – | – | – | – |
| CCN1C(=O)[C@@H]2[C@H](C1=O)[C@@H]1CC[C@H]2O1 | < 10% | < 10% | < 10% | < 10% | < 10% | < 10% | < 10% | < 10% | < 10% | – | – | – | – | – | – | – | – | – |
| O=C1[C@@H]2[C@H](C(=O)N1CCCCCCCCCCCCN1C(=O)[C@@H]3[C@H](C1=O)[C@@H]1CC[C@H]3O1)[C@@H]1CC[C@H]2O1 | – | – | – | – | – | – | – | – | – | 43 µM | 8.3 µM | 31 µM | 24 µM | 60 µM | 18 µM | 19 µM | 18 µM | 17 µM |
| O=C1[C@@H]2[C@H](C(=O)N1CC1CO1)[C@@H]1CC[C@H]2O1 (stereo partly specified) | 25% | 25% | 17% | 30% | 22% | 10% | 40% | 40% | 20% | – | – | – | – | – | – | – | – | – |
| O=C1[C@@H]2[C@H](C(=O)N1N1CCOCC1)[C@@H]1CC[C@H]2O1 | 3% | 29% | 18% | 29% | 3% | 12% | 7% | 30% | 39% | – | – | – | – | – | – | – | – | – |
| O=C1[C@@H]2[C@H](C(=O)N1CCCN1CCOCC1)[C@@H]1CC[C@H]2O1 | < 10% | < 10% | < 10% | < 10% | < 10% | < 10% | < 10% | < 10% | < 10% | – | – | – | – | – | – | – | – | – |
| O=C1[C@@H]2[C@H](C(=O)N1CCO)[C@@H]1CC[C@H]2O1 | < 10% | 31% | 16% | 18% | < 10% | 45% | 15% | < 10% | < 10% | – | – | – | – | – | – | – | – | – |
| O=C1[C@@H]2[C@H](C(=O)N1CCN1CCOCC1)[C@@H]1CC[C@H]2O1 | < 10% | < 10% | < 10% | < 10% | < 10% | < 10% | < 10% | < 10% | < 10% | – | – | – | – | – | – | – | – | – |
| CC(C)(CO)N1C(=O)[C@@H]2[C@H](C1=O)[C@@H]1CC[C@H]2O1 | < 10% | < 10% | < 10% | < 10% | < 10% | < 10% | < 10% | < 10% | < 10% | – | – | – | – | – | – | – | – | – |
| CCCCN1C(=O)[C@@H]2[C@H](C1=O)[C@@H]1CC[C@H]2O1 | < 10% | < 10% | < 10% | < 10% | < 10% | < 10% | < 10% | < 10% | < 10% | – | – | – | – | – | – | – | – | – |
| CCCCCCCCN1C(=O)[C@@H]2[C@H](C1=O)[C@@H]1CC[C@H]2O1 | 54% | 70% | < 10% | 65% | 44% | 88% | 50% | 61% | 68% | – | – | – | – | – | – | – | – | – |
| CCCCCCCCCCCCN1C(=O)[C@@H]2[C@H](C1=O)[C@@H]1CC[C@H]2O1 | 58% | 25% | 53% | 55% | 66% | 52% | 40% | 35% | 40% | – | – | – | – | – | – | – | – | – |
| O=C1[C@@H]2[C@H](C(=O)N1c1ccc([N+](=O)[O-])cc1)[C@@H]1CC[C@H]2O1 | 23% | 60% | 37% | 44% | 13% | > 100% | 53% | 13% | 45% | – | – | – | – | – | – | – | – | – |
| O=C(O)CCCN1C(=O)[C@@H]2[C@H](C1=O)[C@@H]1CC[C@H]2O1 | < 10% | < 10% | < 10% | < 10% | < 10% | < 10% | < 10% | < 10% | < 10% | – | – | – | – | – | – | – | – | – |
| CCCCCCCCCCCCCCCCCCN1C(=O)[C@@H]2[C@H](C1=O)[C@@H]1CC[C@H]2O1 | < 10% | < 10% | < 10% | < 10% | < 10% | < 10% | < 10% | < 10% | < 10% | – | – | – | – | – | – | – | – | – |
| O=C1[C@@H]2[C@H](C(=O)N1c1ccc(O)cc1)[C@@H]1CC[C@H]2O1 | 44% | 47% | 12% | 21% | < 10% | 22% | 15% | 27% | 14% | – | – | – | – | – | – | – | – | – |
